This is an account of results in PubChem BioAssay AID2052 (NMMLSC, 2009).

SMILES strings stand for the structures. Hit rate of the full screen: of about 330,000 compounds, about 220 (0.067%) were called active.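 The calls were made as follows: active = response, share of CD8 T cells binding vesicles, and their 90th percentile fluorescence all below set limits (cut at about 80% in these data, passing the limit was not always enough); inactive = the rest, inconclusive results apart.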 Only a selection was taken, and actives are over-represented in it overall.

This experiment in a line: modulators of CD8 T cell-vesicle binding, primary screen, mouse 2C CD8+ T cells, flow cytometry (AID 2052).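 As to double positive events: binding gate set so that unloaded-vesicle control wells show 10% double positive cells.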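 As to response (vesicle binding): values below 100% mean blocked vesicle binding to the CD8+ T cells.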 Conditions: 2C CD8+ T cell-vesicle binding, at 7 µM, stronger effect = lower value; double positive events: measured here: CD8+ vesicle-bound cell fraction. The procedure, abridged: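 Incubation: binding step 1.5 h, 37 °C, antibody labelling 20 min, ice; system: murine 2C transgenic CD8+ T lymphocytes; technique: cytometric PE anti-B7-1 and Alexa647 anti-CD8 signals after 1% paraformaldehyde fixation; also added: QL9-charged Drosophila Ld/ICAM-1/B7-1 vesicles; control set: naked versus QL9-loaded vesicles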
(In general: In flow cytometry, cells or beads pass a laser one at a time.)
Take `CC(=O)c1cc(-c2ccccc2)n(CCC(=O)NC2CCCCCC2)c1C`: the double positive events is 47.9% and the response (vesicle binding) is 183% (inactive).

Regarding `O=C(c1ccc2c(c1)OCO2)N1CCN(C(=O)c2ccco2)CC1`, the double positive events stood at 35.9% and the response (vesicle binding) is 148% (inactive).

As to `O=C(COc1ccccc1)Nc1ccc(N2CCN(C(=O)c3cccs3)CC2)cc1`, the double positive events worked out at 4.1% and the response (vesicle binding) is 606% (inactive).

For `C[C@H](OC(=O)n1ccnc1)[C@@H]1O[C@@]2(C)CCC[C@@H]1O2`, the double positive events was 24.9% and the response (vesicle binding) is 376% (inactive).

Turning to `COc1ccc(/C=C2\N=C3CCCN3C2=O)cc1`, the double positive events came to 16.6% and the response (vesicle binding) was 231% (inactive).

For the compound `O=C(COC(=O)c1ccc(NS(=O)(=O)c2cccs2)cc1O)Nc1ccc(F)cc1`, the double positive events is 18.7% and the response (vesicle binding) was 74.7% (inactive).

With `CS(=O)(=O)c1ccc(C(=O)NNC(=O)c2cccs2)cc1`, the double positive events was determined as 52.2% and the response (vesicle binding) is 322% (inactive).

As to `CCc1ccccc1NC(=O)[C@@H]1CCC(=O)N1C1OC(=O)c2c1ccc(OC)c2OC` (some centres undefined), the double positive events is 15.9% and the response (vesicle binding) was 194% (inactive).

On to `Cn1nnc(NC(=S)NC(=O)c2ccccc2)n1`, for which the double positive events stood at 30.5% and the response (vesicle binding) was 556% (inactive).

Regarding `CC1CC(C)(C)n2c(O)c(N=NC(N)=S)c3cccc1c32` (centres undefined), the double positive events turned out to be 21.4% and the response (vesicle binding) was 405% (inactive).

Regarding `OC(CNCc1ccc(Cl)c(Cl)c1)c1ccccc1` (centres undefined), the double positive events stood at 58.3% and the response (vesicle binding) is 66.1% (inactive).

Turning to `C1=C(N2CCOCC2)/C(=C/c2nc3ccccc3[nH]2)CC1`, the double positive events worked out at 33.6% and the response (vesicle binding) is 242% (inactive).

Take `Cc1cccc(C(=O)NCc2nnc(SC(C)C(=O)Nc3nnc(C)s3)n2C)c1` (centres undefined): the double positive events turned out to be 13.6% and the response (vesicle binding) was 258% (inactive).

Turning to `CC1(C)C[C@H]2C3=CCC4[C@@]5(C)CC[C@H](O)[C@](C)(CO)C5CC[C@@]4(C)[C@]3(C)C[C@@H](O)[C@@]2(CO)[C@@H](O)[C@@H]1O` (some centres undefined), the double positive events amounted to 14.8% and the response (vesicle binding) was 534% (inactive).

With `COC(=O)C(C(=O)Nc1cccc(C)n1)C1CCCCCC1` (centres undefined), the double positive events was found to be 44.3% and the response (vesicle binding) was 158% (inactive).

Turning to `NS(=O)(=O)c1cc(Cl)c(Cl)c(S(N)(=O)=O)c1`, the double positive events came out at 42.1% and the response (vesicle binding) was 570% (inactive).

Turning to `CCOC(=O)C(=CNNc1ccsc1C(=O)OC)C(=O)OCC`, the double positive events turned out to be 17.6% and the response (vesicle binding) is 541% (inactive).

`O=C(O)c1ccccc1-c1ccccc1C(=O)NCCc1ccccc1`: the double positive events turned out to be 29.9% and the response (vesicle binding) was 437% (inactive).

Consider `CC1C(c2ccccc2)=[N+]([O-])C2(CCCC2)N1O` (centres undefined), for which the double positive events stood at 34.2% and the response (vesicle binding) is 259% (inactive).

Regarding `COc1ccc(NC(C(=O)Nc2cccc(C(C)=O)c2)c2ccccc2)cc1` (centres undefined), the double positive events turned out to be 36% and the response (vesicle binding) was 198% (inactive).

For `COC(=O)NNC(=O)C1CCC(C)CC1` (centres undefined), the double positive events is 13.1% and the response (vesicle binding) was 199% (inactive).

For `NC(=O)COc1ccc(C23CC4CC(CC(C4)C2)C3)cc1`, the double positive events turned out to be 52.9% and the response (vesicle binding) is 159% (inactive).

Turning to `Cc1ccc(-n2nc3c(c2NC(=O)CCC2CCCCC2)CS(=O)C3)cc1` (centres undefined), the double positive events came to 41.6% and the response (vesicle binding) was 834% (inactive).

`Cc1cc(C)n2nc(C(=O)OCC(=O)N(C)CC(=O)Nc3ccc(F)cc3)nc2n1`: the double positive events is 43% and the response (vesicle binding) is 342% (inactive).

For `Cc1cc(C)n(C(=O)c2ccc(C)c(S(=O)(=O)N3CCOCC3)c2)n1`, the double positive events was found to be 54% and the response (vesicle binding) is 212% (inactive).

For the compound `Cc1ccc(-c2csc(NC(=O)C3=COCCO3)n2)cc1C`, the double positive events was 20.8% and the response (vesicle binding) was 138% (inactive).

Regarding `Cc1cccc(C(=O)N2CCCC(Nc3ccc(C(C)C)cc3)C2)n1` (centres undefined), the double positive events came to 11.9% and the response (vesicle binding) is 567% (inactive).

As to `O=S(=O)(Nc1ccc(Cl)cn1)c1cnc(Cl)c(Br)c1`, the double positive events came to 15.2% and the response (vesicle binding) is 0% (inactive).

For `O=C(Nc1ccc(N2CCCCC2)cc1)c1cc(S(=O)(=O)N2CCOCC2)ccc1F`, the double positive events turned out to be 40.6% and the response (vesicle binding) was 316% (inactive).

As to `CNC(=O)c1nnn(-c2ccccc2)c1C(=O)NC`, the double positive events amounted to 57.6% and the response (vesicle binding) is 329% (inactive).

With `COc1ccc(C2=Nn3c(nnc3-c3ccccc3OC)SC2)cc1OC1CCCC1`, the double positive events was determined as 2.5% and the response (vesicle binding) is 196% (inactive).

With `CSc1nnc(SCc2nc3sc(C(=O)O)c(C)c3c(=O)[nH]2)s1`, the double positive events was 37.4% and the response (vesicle binding) is 501% (inactive).

For the compound `CC(C)c1ccc(N(C(=O)c2ccco2)C(C(=O)NC2CCCC2)c2cccnc2)cc1` (centres undefined), the double positive events was determined as 19.1% and the response (vesicle binding) is 176% (inactive).

In the case of `COc1ccc(N2CC(C)Cn3c2nc2c3c(=O)n(Cc3ccccc3F)c(=O)n2C)c(OC)c1` (centres undefined), the double positive events was found to be 27.6% and the response (vesicle binding) is 423% (inactive).

As for `COc1ccc(C(=O)CC(=O)C(=O)Nc2cc([N+](=O)[O-])ccc2OC)cc1`, the double positive events came out at 13.4% and the response (vesicle binding) is 256% (inactive).

With `O=C(NCc1ccncc1)C1CCCN(S(=O)(=O)c2ccc(Br)cc2)C1` (centres undefined), the double positive events amounted to 50.3% and the response (vesicle binding) is 342% (inactive).

As for `COc1ccc(OC)c(C(c2nnnn2C(C)(C)C)N2CCc3ccccc3C2)c1` (centres undefined), the double positive events was determined as 55.6% and the response (vesicle binding) was 342% (inactive).

Consider `COC(=O)c1ccc(C2NC(=O)NC(C)=C2C(=O)N(C)C)cc1` (centres undefined), for which the double positive events amounted to 31.3% and the response (vesicle binding) was 393% (inactive).

In the case of `CCCN=C1NC(=O)C(CC(=O)NCCc2ccc(OC)c(OC)c2)S1` (centres undefined), the double positive events was found to be 39.4% and the response (vesicle binding) was 112% (inactive).

Regarding `COc1ccccc1C(=O)Nc1ccnn1C1CCN(C(=O)C(C)(C)C)CC1`, the double positive events is 51.4% and the response (vesicle binding) is 266% (inactive).

`CC(NC(=S)Nc1ccccc1)C1COc2ccccc2O1` (centres undefined): the double positive events was determined as 63% and the response (vesicle binding) was 843% (inactive).

Regarding `CCN1CCN(C(=O)c2cc3cc4ccc(OC)cc4nc3s2)CC1`, the double positive events was found to be 24.6% and the response (vesicle binding) was 601% (inactive).

With `Cc1ccc(Cl)c(OCC(=O)N(C)CC(=O)Nc2ccc(N3CCOCC3)cc2)c1`, the double positive events was 61.8% and the response (vesicle binding) was 424% (inactive).

Turning to `CCC(CC)C(=O)Nc1cc(C(=O)OC)cc(C(=O)OC)c1`, the double positive events turned out to be 23.6% and the response (vesicle binding) was 410% (inactive).

For the compound `CCc1nc2ccccc2c(C(=O)OC2CCCCC2=O)c1C` (centres undefined), the double positive events was found to be 48.4% and the response (vesicle binding) was 288% (inactive).

Turning to `Cc1ccc(-c2nnc(C)c(N3CC(C)OC(C)C3)n2)cc1` (centres undefined), the double positive events was 50.8% and the response (vesicle binding) is 123% (inactive).

As for `CCc1cc(CNC(=O)CC2C(=O)NCCN2Cc2ccccc2C(F)(F)F)on1` (centres undefined), the double positive events came to 21.1% and the response (vesicle binding) is 297% (inactive).

With `CC1CCc2sc(C(=O)NCC(c3ccco3)N3CCCCC3)cc2C1` (centres undefined), the double positive events was determined as 29.9% and the response (vesicle binding) was 209% (inactive).

As for `COc1ccccc1S(=O)(=O)NCc1ccc(C(=O)N(C)Cc2ccc(F)cc2)cc1`, the double positive events worked out at 31.2% and the response (vesicle binding) is 557% (inactive).

Regarding `CC(C)OP(=O)(OC(C)C)C(Nc1ccccc1)c1cccc([N+](=O)[O-])c1` (centres undefined), the double positive events came out at 20.7% and the response (vesicle binding) is 684% (inactive).

With `CC(Oc1ccc(Br)cc1)C(=O)NCC(c1ccco1)N1CCCCC1` (centres undefined), the double positive events was found to be 51.4% and the response (vesicle binding) is 336% (inactive).

Take `COc1ccc(/C=C(/NC(=O)c2ccccc2)C(=O)Nc2cccc(C(=O)O)c2)cc1`: the double positive events was found to be 39.2% and the response (vesicle binding) is 259% (inactive).
